Consider 48 sequences from the EternaBench riboswitch data.

This series has as its system MS2 coat protein. Kind of series: apparent Kd, MS2 coat protein; higher = weaker binding; RNA-MaP array; FMN 200 µM where present. Summed up:
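Two titrations, one without ligand and one with constant ligand, were run with SNAP-549-labelled MS2 coat protein from 0.7 or 1.5 nM, doubling to 3 µM. The targets were designs transcribed by stalled E. coli RNA polymerase on Illumina sequencing-chip clusters, in 100 mM Tris-HCl pH 7.5, 80 mM KCl, 4 mM MgCl2, BSA, DTT, yeast tRNA and Tween-20. The apparent Kd is the median of filtered per-cluster binding-curve fits, with green signal normalised to red-channel RNA signal and control-cluster median Fmax.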

Where [1] appears, read: designed as: OFF switch for flavin mononucleotide, no ligand.
[2] abbreviates: ligand present: flavin mononucleotide, designed as: OFF switch for flavin mononucleotide.
Where [3] appears, read: designed as: ON switch for flavin mononucleotide, no ligand.
[4] abbreviates: ligand present: flavin mononucleotide, designed as: ON switch for flavin mononucleotide.

Turning to “AUCAUUCGUGUAGGAUAUGCGUGGCGAAGCUAUGCAGAAGGACAUGAGGAUCACCCAUGUCUUUCUGUCUGUGUACAGACAGGA”, the “apparent Kd” value is, setting by setting: under setting [1], 22.2 nM; under setting [2], 94.8 nM.

For “AAUAUGUUGCAGAAGGCUAUAUUGUGGUAGUACCUCAUGACAUGAGGAUCACCCAUGUUUGUGUUGGAGGAUAUGCAAUAUAUU”, the “apparent Kd” value runs as follows: under setting [1], 16.2 nM; under setting [2], 64.9 nM.

On to “AUCAGCUCGUCAGGAUAUACGUCACUGCGUCAGCAGUGUGGUAAGAUCACAUGAGGAUCACCCAUGUAGAAGGGACGGGCUGAU”, for which the “apparent Kd” value runs as follows: under setting [1], 13.8 nM; under setting [2], 253 nM.

In the case of “UGCCGUAGAGGAUAUACAUAGAAAUAGAUUCAUGUAAAACUACAUGAGGAUCACCCAUGUAGAAGGCUAUGGCU”, the “apparent Kd” value under setting [1] was 21.6 nM and the “apparent Kd” value under setting [2] was 137 nM.

Consider “GAGCGAAAGCUCAAUGUCGAUAGCAGAAGGACAUGAAAACAUGAAAAUACAUGAGGAUCACCCAUGUAGGAUAUGCUAUCGACU”, for which the “apparent Kd” value was determined as 6.7 nM under setting [1] and 24.3 nM under setting [2].

Regarding “GUCAGCUCGUGAGGAUAUACAACACUGCUUCGGCAGUGUAUUAAGAUGACAUGAGGAUCACCCAUGUAGAAGGCACGAGCUGAU”, the “apparent Kd” value reads like this: under setting [1], 5.78 nM; under setting [2], 21 nM.

For the sequence “UGGUACUAUGGAGGAUAUGGGAAGAUACAUGAGGAUCACCCAUGUUUAAGAAUGCCGAGAGGCAACUAGAAGGCCCUAGUACCU”, the “apparent Kd” value was determined as 349 nM under setting [3] and 32.7 nM under setting [4].

As for “ACAUCACAUGAGGAUCACCCAUGUCAGGAUAUCGACUGAACAGCUUCGGCUGUUCAGUCGAGAAGGGACAAUUA”, the “apparent Kd” value reads like this: under setting [1], 66.5 nM; under setting [2], 131 nM.

On to “CAGCGAUAGCUGAACAAUCUAUCUGAGGAUAUUCAUAAAACAUGAGGAUCACCCAUGUGAAAUUGGGAGAAGGCAGAUAGAUUG”, for which the “apparent Kd” value reads like this: under setting [3], 7.7 nM; under setting [4], 4.42 nM.

In the case of “AUAAUAAAGGAGGAUAUCGUAUCGGAAACGAUACGAGAAGGUCUAACAUGAGGAUCACCCAUGUUCCUCAAAUA”, the “apparent Kd” value reads like this: under setting [1], 43.6 nM; under setting [2], 68 nM.

Regarding “CUGAUGUCAGGAUAUCGGUGGCUCACUUGUGUGUGCCAGACCGAGAAGGGACAUGAGGAUCACCCAUGUUUUUA”, the “apparent Kd” value by setting is: under setting [1], 86.1 nM; under setting [2], 370 nM.

Consider “UUAAUUAAUUAAUUCGUCAAUUACAUGAGGAUCACCCAUGUAUAGGAUAUGCAGUGGAAUACACUGCAGAAGGAUACAUAGACG”, for which the “apparent Kd” value by setting is: under setting [1], 22.6 nM; under setting [2], 41.5 nM.

Take “GCACUUACGUUAGGAUAUGUAUCGGAAAACGAUACAGAAGGAAUAUGGGAACAUGAGGAUCACCCAUGUUCCUGAGACGAGUGC”: the “apparent Kd” value under setting [3] was determined as 69.1 nM and the “apparent Kd” value under setting [4] was determined as 41.6 nM.

“CCCUCAAGCGAGGAUAUAAAUGCGCAUUCGCGGUUAGAAGGCGCUACAUGAGGAUCACCCAUGUAAUAAAAUGG”: the “apparent Kd” value reads like this: under setting [1], 68.2 nM; under setting [2], 86.4 nM.

As for “UGGUGAAGUGUAGGAUAUGGAGAUGGGUUUUGGCCAGAAGGACAUGAGGAUCACCCAUGUGGUAGAGGGUUGGUGGUGGCUCGU”, the “apparent Kd” value was 31.6 nM under setting [1] and 24.3 nM under setting [2].

Consider “CGCUACUACCAGAAGGACAUGAGGAUCACCCAUGUAGGAUAUGGGUUACAAGUACCAGUGUAGAGAAACUACGCUACAGUAGCG”, for which the “apparent Kd” value runs as follows: under setting [3], 29.8 nM; under setting [4], 8.3 nM.

Regarding “GUAUAUAGUGUGAGGAUAUGCUGGUCCUUGGAUCAGCAGAAGGCACAUGAGGAUCACCCAUGUAGUUUAUUUUA”, the “apparent Kd” value stood at 30.6 nM under setting [1] and 89.4 nM under setting [2].

For “UCGUAACGAGGAUAUACAAGGGUCAGGCCCGCCUGACACACACAUGAGGAUCACCCAUGUAGAAGGUGUAGCGC”, the “apparent Kd” value turned out to be 19.4 nM under setting [1] and 18.4 nM under setting [2].

Take “UUGGUUGUCGUAGGAUAUGUAGGAUAUUCCUACAUGAGGAUCACCCAUGUUCGCAUGGAAGAAGGACAGAAGGACGAUGACCAA”: the “apparent Kd” value is 1080 nM under setting [3] and 10.4 nM under setting [4].

In the case of “UCCUUCUGUUGAGGAUAUGUAAGACAGCGGCUGCUAUGGCGACACGCUGAUACAGAAGGCAACAUGAGGAUCACCCAUGUUCAA”, the “apparent Kd” value reads like this: under setting [1], 19.2 nM; under setting [2], 145 nM.

As to “AGUCCAGAAGGAUAUACAUAGGUGAAAAAAAAAAAAAAACUACAUGAGGAUCACCCAUGUAGAAGGUCUGGACA”, the “apparent Kd” value under setting [1] came out at 93.5 nM and the “apparent Kd” value under setting [2] came out at 46 nM.

In the case of “AAGCCCUGAGGAUAUCCCAACUCGCACAUGAGGAUCACCCAUGUCCUUCUCUGGGUUUCGGGAGAAGGCAGGUCUC”, the “apparent Kd” value is 348 nM under setting [1] and 161 nM under setting [2].

Take “GUCAGUUCGUGAGGAUAUACAACACUGCUUCGGCAGUGUAUUAAGAUCACAUGAGGAUCACCCAUGUAGAAGGCACGAGCUGAU”: the “apparent Kd” value reads like this: under setting [1], 14 nM; under setting [2], 269 nM.

Take “ACUGUUAGAGUCUUCCUUAUCACAUGAGGAUCACCCAUGUGGAGAAGGGACUGUAUCGUUAUCAGUUAGGAUAUCCAUGUGUGC”: the “apparent Kd” value by setting is: under setting [1], 4.62 nM; under setting [2], 4.72 nM.

As for “CGUAUUAAACAAGGAUAUCAUUUGUGUACAAGUUUUACAUGAGGAUCACCCAUGUUAAAUGGUUUUGAGAAGGUGUUUAGAUCG”, the “apparent Kd” value reads like this: under setting [3], 35.3 nM; under setting [4], 25.9 nM.

For the sequence “CUUUUGUGAGGAUAUUAGUAGUAAAUGAUUAAAAUUAUUACUGAGAAGGCACAUGAGGAUCACCCAUGUUCCUC”, the “apparent Kd” value under setting [1] came to 45.1 nM and the “apparent Kd” value under setting [2] amounted to 655 nM.

With “AAUUUACAUGAGGAUCACCCAUGUCAGGAUAUGGUUUUAUUUUUUUCUUUUUUUGAUUCCAGAAGGGACAGUUA”, the “apparent Kd” value is 148 nM under setting [1] and 79.6 nM under setting [2].

Regarding “AGCUGCCGGUCACAUGAGGAUCACCCAUGUAACCUGCAUUCACAGGAUAUGUUGGCUCCUUGCCGGCAGAAGGGUGAAGCGCCG”, the “apparent Kd” value by setting is: under setting [3], 371 nM; under setting [4], 107 nM.

As to “AGAAACUACGAGAAGGACAUAUGGUACUUCAGAUACAUGAGGAUCACCCAUGUAGGAUAUCGUAGUUUCAGGAUCGUGAGAUCA”, the “apparent Kd” value under setting [1] came to 9.58 nM and the “apparent Kd” value under setting [2] was determined as 42.6 nM.

As to “CUUUCGUUAGCAGGAUAUGGACAGGCCUGUCCGUAUUGAGUCAGUAACAUGAGGAUCACCCAUGUCCAGAAGGGCUCGAAGGGA”, the “apparent Kd” value came out at 14.1 nM under setting [1] and 46.6 nM under setting [2].

For “ACAUGAGGAUCACCCAUGUAAUGAAGGGUACUAUACUAAACGUAGGAUAUCGAUGUAAGAUUGUACGAGAAGGACGAUUGCCUU”, the “apparent Kd” value under setting [2] was 38.8 nM.

As for “AACUGCGCAUGAGGAUAUCCCGGACAUGAGGAUCACCCAUGUAAGCACAAGGGAGAAGGCAUGUGCCUCAAUUAGUUCCCACAA”, the “apparent Kd” value by setting is: under setting [3], 61.9 nM; under setting [4], 7.08 nM.

As for “AUGAGGUCAGGAUAUGCAUGGCGGGACUUGCGUCGUGGCGUGCAGAAGGGACAUGAGGAUCACCCAUGUGGAGC”, the “apparent Kd” value under setting [1] was found to be 73.4 nM and the “apparent Kd” value under setting [2] was 169 nM.

As for “CUUUUGUGAGGAUAUUAGUAGUAAAAAAAUAAAAUUACUACUGAGAAGGCACAUGAGGAUCACCCAUGUUCCUU”, the “apparent Kd” value reads like this: under setting [1], 14.8 nM; under setting [2], 39 nM.

Regarding “CAGCGCUGUUGAGAGGAUAUGCGGUGAUGGACAUGAGGAUCACCCAUGUUAGCGAUAGCAUUACGGUAGAAGGCUCUACAGCUGC”, the “apparent Kd” value amounted to 18.5 nM under setting [3] and 12.3 nM under setting [4].

In the case of “GAUCAACAUGAGGAUCACCCAUGUGAGGAUAUGAUACUAUGUACUUCGGUACAUAGUAUCAGAAGGCAUGUGGA”, the “apparent Kd” value was determined as 158 nM under setting [1] and 39.4 nM under setting [2].

On to “GAAUUCGCAUGAGGAUAUGCACUCAUUUCAUGUGCAGAAGGUAUAACAUUAGACAUGAGGAUCACCCAUGUAUUAGUCAUUAAC”, for which the “apparent Kd” value runs as follows: under setting [3], 10.1 nM; under setting [4], 9.37 nM.

Turning to “GGUACCAUUACAGGAUAUGCUUUCCUUUGGAAAGCAGAAGGGUGUAACAUGAGGAUCACCCAUGUGGUGCCAGGGCGUGAGCCC”, the “apparent Kd” value is, setting by setting: under setting [3], 659 nM; under setting [4], 182 nM.

Consider “UAGGGUGUACGAGGAUAUGGGCAUUGGUGGAUCUCAGAAGGCGUAUACGCGCGCAGACAUGAGGAUCACCCAUGUACCCGGCUU”, for which the “apparent Kd” value came out at 62.8 nM under setting [3] and 23.6 nM under setting [4].

Turning to “GUAUAUAGUGUGAGGAUAUGCUGGUCCUUGGAUCAGCAGAAGGCACAUGAGGAUCACCCAUGUAGUUUAUUAUG”, the “apparent Kd” value was 19.7 nM under setting [1] and 78 nM under setting [2].

Turning to “GGAGGACAUGAGGAUCACCCAUGUGGAUGAUCGCUAGGAUAUGCGUAAAGGAGGAGUGGUGCAGAAGGAGUGGGAU”, the “apparent Kd” value is, setting by setting: under setting [3], 464 nM; under setting [4], 360 nM.

With “CUCGUUAUGUUAGGAUAUGAUGCAUCCCGAUAAUCAGAAGGAACAUGAGGAUCACCCAUGUGACAUUUGGUGAAAACAAGCCAA”, the “apparent Kd” value is, setting by setting: under setting [1], 6.35 nM; under setting [2], 7.87 nM.

Regarding “UGAUAGGACAGAGGAUAUACGUGCUAGAGAUACUAGCAAAAUAUCCUUACAUGAGGAUCACCCAUGUAGAAGGCUGUCCUAUCU”, the “apparent Kd” value stood at 20 nM under setting [1] and 20.2 nM under setting [2].

For “UGUGCGUAUGUGAGGAUAUGCUGGUCCUUGGAUCGGCAGAAGGCACAUGAGGAUCACCCAUGUGGUGUCGUUCC”, the “apparent Kd” value under setting [1] stood at 144 nM and the “apparent Kd” value under setting [2] turned out to be 57.8 nM.

Consider “AAAAAUGGAGGAUAUACAUGAGGAUCACCCAUGUGUGGGCAUACUAUGUCGGCGUCAGGUAGAAGGCCAAAAAA”, for which the “apparent Kd” value was determined as 40.8 nM under setting [1] and 48.9 nM under setting [2].

With “UCAGGCUUCGAGAAGGACAUGAAUCGUAGCAUUGCUACGAUGAAUUAUACAUGAGGAUCACCCAUGUAGGAUAUCGGAGUCUGC”, under setting [2], the “apparent Kd” value amounted to 6.34 nM.

“AUGUGUCUUCGCGUCCUGCCCGGACAUGAGGAUCACCCAUGUAGAAGGCGGUGGCAAUGCUAGACCGAGGAUAUACAUGCAAAC”: the “apparent Kd” value was determined as 17.8 nM under setting [1] and 51.3 nM under setting [2].

On to “AGACGGAUCCGCGGUCGAUGCUAACUAGAAGGGCAGGUCACAUGAGGAUCACCCAUGUAGUAUAUGUAGGAUAUAGGAAGCGUG”, for which the “apparent Kd” value under setting [3] is 95.2 nM and the “apparent Kd” value under setting [4] was determined as 20.9 nM.
